Most compounds without a hit are left out; they make up all but 2.7% or so of the library.
OXTR ag – agonists of human oxytocin receptor; P30559; CHO-OTR cells, Fluo-8 calcium fluorescence; normalized: DMSO 0%, oxytocin 100%; activation, % at 3 µM; actives 0.32% (n = 320,000); AID 2435;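 active means activation above the mean of all tested compounds plus 3 SD, cutoff set per screening run, cut at about 20% in these data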;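 further: peak over basal fluorescence ratio from a 100 s FLIPR kinetic read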
V1R ag counter – V1a receptor agonism, counter-screen for OXTR agonists; P37288; CHO-V1R cells, Fluo-8 calcium fluorescence, agonist mode; 0% DMSO, 100% 3 nM vasopressin; AID 2797; actives 0.25% (n = 320,000); activation, % at 3 µM;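 active means activation above the mean activation of all tested compounds plus 3 SD, per screening run, cut at about 20% in these data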;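 further: signal is peak over basal fluorescence ratio across a 100 second FLIPR read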
OXTR potentiate – potentiators of human oxytocin receptor; P30559; CHO-OTR cells, Fluo-8 calcium fluorescence, potentiator mode; 0% = oxytocin EC15, 100% = EC100; activation, % at 3 µM; actives 0.061% (n = 320,000); AID 2445;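 active means activation above that plate's cutoff, the mean activation of tested compounds plus 3 SD, cut at about 6.6% in these data, passing the limit was not always enough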;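 further: 100% uses oxytocin at 75 nM as the full agonist control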
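test system = CHO-OTR cells, human receptor | compound = single-point 3.0 µM | schedule = 6 min compound pre-incubation at room temperature, 100 s kinetic read | signal = Fluo-8 no-wash calcium dye fluorescence, excitation 470-495 nm, emission 515-575 nm | repeats = single well per compound, singlicate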
OX1R antag-1 – antagonists of human orexin 1 receptor; inhibition, % at 5 µM; CHO/OX1R cells, Fluo-8 calcium fluorescence, orexin A; actives 0.43% (n = 330,000); O43613; AID 434989;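 active means inhibition above its plate's threshold, mean inhibition of all tested compounds on the plate plus 3 SD, cut at about 37% in these data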;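 further: 0% = orexin A challenge wells and 100% = SB-334867-A antagonist wells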
Target sequence (O43613 whole entry, looked up): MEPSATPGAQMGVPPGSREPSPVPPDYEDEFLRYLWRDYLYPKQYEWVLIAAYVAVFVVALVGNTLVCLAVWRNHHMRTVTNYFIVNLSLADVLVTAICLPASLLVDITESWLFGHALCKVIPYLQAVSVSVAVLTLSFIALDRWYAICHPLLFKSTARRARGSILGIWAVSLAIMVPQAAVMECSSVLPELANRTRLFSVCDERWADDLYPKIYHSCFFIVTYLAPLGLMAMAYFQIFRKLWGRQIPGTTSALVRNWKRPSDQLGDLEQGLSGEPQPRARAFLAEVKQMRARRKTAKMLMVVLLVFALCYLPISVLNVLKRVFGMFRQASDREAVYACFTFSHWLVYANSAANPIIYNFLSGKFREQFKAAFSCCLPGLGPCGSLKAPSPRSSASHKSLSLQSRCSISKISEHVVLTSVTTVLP
CHO parental Ca – counter-screen: ATP calcium response change in parental CHO cells; AID 463079; inhibition, % at 5.6 µM; parental CHO-K1, ATP-induced calcium, Fluo-8 fluorescence; actives 0.63% (n = 330,000);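 active means inhibition above that plate's mean sample inhibition plus 3 SD, cut at about 26% in these data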;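 further: 0% = ATP-challenged DMSO wells and 100% = DMSO wells without ATP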
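Test system: untransfected parental CHO cell line. Compound: one dose, 5.6 µM nominal. Detection: intracellular calcium via Fluo-8 no-wash fluorescent dye. Measure: % inhibition. Benchmarks: ATP-challenged DMSO wells low, unchallenged DMSO wells high.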
OX1R antag-2 – OX1R (human) antagonism; O43613; OX1R-expressing cells, FRET antagonist read-out; inhibition, % at 6.6 µM; actives 1.8% (n = 330,000); in the data active means inhibition mostly above about 38%, no sharp cut-off; inactive means mostly below about 40%;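 further: 0% = agonist challenge alone and 100% = reference antagonist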
Starred values were filed as active, the others as inactive; / = no result given.

SMILES | OXTR ag | V1R ag counter | OXTR potentiate | OX1R antag-1 | CHO parental Ca | OX1R antag-2
Brc1cccc(-c2n[nH]c(-c3ccccc3)n2)c1 | 1 | 3 | -21 | 63* | 97* | 71*
CC(C)c1ccc(NC(=O)CCNC(=O)N2CC(=O)Nc3ccccc32)cc1 | 0 | 1 | -3 | -22 | -28 | 18
CC1CCN(S(=O)(=O)c2ccc([N+](=O)[O-])cc2)CC1 | 2 | 0 | -15 | -13 | 1 | 30
O=C(CSCc1ccc(Cl)cc1)Nc1cc([N+](=O)[O-])ccc1O | 17 | 13 | -13 | 14 | 5 | 105*
Cc1ncc(CN=Cc2ccc(Cl)cc2)c(N)n1 | 1 | 2 | -1 | -5 | -5 | 1
CCOc1ncccc1C(=O)NNC(=O)c1ccc(NS(=O)(=O)c2cccs2)cc1 | 0 | -1 | 1 | 3 | -7 | 9
COc1cc2c(cc1NC(=O)C(c1ccccc1)c1ccccc1)CCCC2 | -1 | -1 | -13 | 36 | 32* | 21
CC(C)Cc1nnc(NC(=O)CCC(=O)N2CCN(c3ccccc3F)CC2)s1 | 1 | 2 | 4 | -25 | -10 | 3
COC(=O)c1cc(NC(=O)c2ccc(-c3ccccc3)cc2)ccc1Cl | -1 | 2 | -18 | -14 | -14 | 44
COc1ccc(C2CC(c3cccs3)=NN2c2ccc(C=O)cc2)cc1 (centres undefined) | 24* | 28* | -9 | 38 | 29 | 6
COc1cccc(N2C(=O)CC(Nc3ccc(N4CCOCC4)cc3)C2=O)c1 (centres undefined) | 0 | 1 | -3 | -6 | 5 | 39*
COc1ccc(S(=O)(=O)N2CN3CCN(C3)C2)cc1OC | 1 | 0 | 2 | -1 | -8 | -13
COc1cc(/C=C(\C#N)c2nc3ccccc3[nH]2)ccc1OC(=O)c1ccco1 | 2 | 3 | -8 | 14 | 2 | 71*
COc1ccc(CCNC(=O)c2c[nH]c3ccc(F)cc3c2=O)cc1OC | 1 | 7 | -4 | -31 | -21 | -1
Nc1nonc1-n1nnc(C(=O)N/N=C/c2cccs2)c1-c1ccc2c(c1)OCO2 | 35* | 52* | -12 | -31 | -22 | 15
CN1C(=O)C(CC(=O)Nc2ccc(F)cc2)N(CCCc2ccccc2)C1=S (centres undefined) | 14 | 13 | -21 | 48* | 4 | 52
Cc1cc(C(=O)NC2CC(C)(C)Cc3c2cnn3-c2ccccc2C)c(C)o1 (centres undefined) | 0 | -1 | -5 | -38 | -17 | 71*
Cn1cc(C(=O)N/N=C/c2c(O)ccc3ccccc23)ccc1=O | 2 | 1 | -6 | -12 | -12 | 39*
C=Cc1ccc(Cn2nc(-c3ccc(C)cc3)ccc2=O)cc1 | 9 | 5 | -21 | -4 | 44* | 23
O=S(=O)(NCc1ccccc1)c1ccc(-c2cnc(C3CC3)o2)cc1 | 4 | 6 | -13 | -4 | -11 | 16
O=Cc1ccc(C(=O)OCC(=O)NCc2ccco2)cc1 | 1 | 3 | -4 | 7 | -2 | 2
CCN(c1ccccc1)S(=O)(=O)c1ccc(C(=O)N(C)CCc2ccc(OC)c(OC)c2)cc1 | 6 | 2 | -8 | -37 | -24 | 26
COc1cccc(NC2=C(NCCO)C(=O)c3ccccc3C2=O)c1 | -2 | -1 | -5 | -29 | -15 | 46*
COc1cccc(-c2nc(CS(=O)(=O)CC(=O)Nc3ccccc3Cl)c(C)o2)c1 | 1 | 2 | -13 | 5 | -19 | 51*
CCc1ccc(OC)c(S(=O)(=O)Nc2ccc(Cc3ccncc3)cc2)c1 | 10 | 7 | -12 | -3 | 48* | 42
SMILES | OXTR ag | V1R ag counter | OXTR potentiate | OX1R antag-1 | CHO parental Ca | OX1R antag-2
Cc1c(C(=O)Nc2ccc(F)cc2)nnn1-c1cccc(C(F)(F)F)c1 | 5 | 3 | -28 | 4 | 49* | 36
CC(=O)Nc1ccc(NC(=O)COC(=O)C2CCCCC2)cc1 | 2 | 0 | -3 | 9 | -2 | 4
CCOC(=O)c1c(CSC(=N)N)n(-c2ccc(C)cc2)c2cc(Br)c(OC(C)=O)cc12 | 32* | 22* | -23 | 4 | 4 | 6
NCCCC[C@@H]1NC(=O)c2cc([N+](=O)[O-])cc(I)c2SC[C@@H](C(N)=O)NC(=O)[C@H](CCC(N)=O)NC1=O | 0 | -1 | -7 | 0 | -9 | 46
COc1ccc2nc3ccccc3nc2c1N | -2 | -1 | 0 | -17 | -20 | 55*
O=c1c2ccccc2nc2c3ccccc3cnn12 | -1 | 0 | -4 | -19 | -10 | 41*
Cc1ccccc1C[n+]1cccc2ccccc21 | -1 | -1 | -2 | 0 | -19 | 34
CN(C)c1ccc(C#Cc2ccc3cc(CCCO)oc(=O)c3c2)cc1 | 1 | 0 | -5 | -3 | -3 | 0
Nc1ncnc2c1ncn2[C@@H]1O[C@H](COP(=O)(O)OP(=O)(O)OP(=O)(O)O)[C@@H](O)[C@H]1O | 69* | 78* | -24 | -4 | -7 | 17
CCN(CC)c1ccc(NC(=O)c2ccc3c(c2)OCO3)c(C)c1 | -1 | 0 | -13 | -14 | -10 | 4
O=C(CN1CCN(S(=O)(=O)c2ccccc2)CC1)N1CCc2ccccc21 | 0 | 1 | 1 | -5 | -4 | 3
Cc1ccc(C(=O)OCC(=O)N2CCCC2)cc1 | 0 | 0 | -11 | -7 | 5 | 5
O=C(Cc1ccccc1)c1ccccc1C(=O)N1CCCCC1 | -1 | 0 | -7 | -14 | -9 | -3
Cc1cc(C)cc(OCC(=O)Nc2nc(-c3cccnc3)cs2)c1 | -1 | -1 | -5 | -10 | -9 | 17
Cc1ccc(-c2cc3c(nn2)-c2ccccc2C3=O)cc1 | -2 | 0 | -6 | -31 | -18 | 44*
COc1ccc(-c2cc(C(=O)Nc3cc(OC)cc(C(=O)Nc4cccc(C(F)(F)F)c4)c3)[nH]n2)cc1 | 4 | 3 | -15 | 22 | 32* | 20
O=C(COc1ccc(OCc2ccccc2)cc1)NC1CCOC1=O (centres undefined) | 4 | 6 | -10 | -2 | 38* | 28
COc1ccc(NC(=O)Nc2ccc3c(c2)C(=O)N([C@@H](C)CO)C[C@@H](C)[C@@H](CN(C)S(=O)(=O)c2cn(C)cn2)O3)cc1 | 0 | 1 | -9 | 18 | -7 | 6
CN(C(=O)COC(=O)c1cc([N+](=O)[O-])ccc1Cl)c1ccccc1 | -1 | -1 | -14 | -12 | -20 | 66*
